CAL PDZ FP-1 – human CAL PDZ-peptide interaction inhibition; Q9HD26; purified CAL PDZ, TMR-peptide fluorescence polarization, 1 h; inhibition, % at 20 µM; 330,000 compounds, 0.02% hits;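 active means highest replicate inhibition of at least 40%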;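 further: plate controls were DMSO neutral control wells for no effect and unlabeled competitor peptide control wells for full effect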
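Material: tagged CAL PDZ domain; buffer or medium: 25 mM sodium phosphate pH 7.4, 150 mM NaCl, TCEP, IgG, Thesit; compound dosing: single point, 20 µM; schedule: 1 h incubation at room temperature before polarization reading; measured by: FP readout, S and P plane fluorescence; read-out basis: percent inhibition from loss of millipolarization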
CAL PDZ FP-2 – blocks peptide binding to the human CAL PDZ domain; inhibition, % at 24.9 µM; Q9HD26; AID 602252; 300,000 compounds, 0.92% hits; purified CAL PDZ, TMR-peptide fluorescence polarization, 1 h;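 active means mean inhibition of at least 30% with at least half of replicates also reaching 30%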;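 further: 0% = DMSO neutral control and 100% = excess unlabeled competitor peptide PRC23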
miR-122 sensor – blocks miR-122 activity in Huh7 sensor cells; activation (reporter increase), % at 12.5 µM; Huh7 miR-122 Renilla luciferase sensor, 48 h; neutral wells = 0, positive control = 100; 340,000 compounds, 0.3% hits;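 active means mean replicate activation score at least 90 and every replicate individually at or above 90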;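 further: higher luciferase means less miR-122 activity so hits act as miR-122 inhibitors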
PglD DTNB – inhibitors of Campylobacter jejuni PglD acetyltransferase. purified PglD enzyme, DTNB colorimetric CoA detection. 360,000 compounds, 0.098% hits. AID 602405. inhibition, % at 12.5 µM; in the data active means inhibition above about 16%, passing the limit was not always enough
Cneo AK release – Cryptococcus neoformans lysis via adenylate kinase release; C. neoformans lysis, adenylate kinase release luminescence, 4 h; normalised: neutral wells 0, clomiphene wells 100; lysis activity, % at 15 µM; 360,000 compounds, 0.2% hits;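 active means mean lysis activity across replicates of at least 80%, whatever share of replicates individually reach that level; inactive means mean lysis activity below 80%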
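Schedule: static 4 h at 37 °C with compound, 1 h detection; system: C. neoformans cells; benchmarks: Clomiphene as positive control; buffer or medium: fresh YPD medium; measure: luminescence rise reflecting yeast cell lysis; measured by: luminescent adenylate kinase detection reagent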
* marks the source's active call; other numbers are inactive results; / = no result given; [ ] = remark or other dose. Rows were chosen to be rich in hits. Some 1.1% of all compounds tested hit in one or more screens of this group.

SMILES	CAL PDZ FP-1	CAL PDZ FP-2	miR-122 sensor	PglD DTNB	Cneo AK release
CN(C)C(=O)C[C@H]1C[C@H]2c3cc(NC(=O)Nc4ccccc4)ccc3O[C@H]2[C@@H](CO)O1	/	/	2[16.7 µM]	0	46
NS(=O)(=O)c1ccc(CNC(=O)/C=C/c2c(F)cccc2Cl)cc1	-1	70*	/	/	/
COCCCNC(=O)Cc1c(C)c2c(cc(C)c3c(C(C)(C)C)coc32)oc1=O	-3	-4	90*	-3	1
O=C(CN1C(=O)COc2ccccc21)NCC1CCCO1 (stereo unspecified)	-2	-1	/	-5	4
O=C(c1cccnc1)N1C[C@H]2[C@@H](c3ccccc31)[C@@H](CO)N2C(=O)Nc1ccc(F)cc1	/	/	30[16.7 µM]	4	118*
Cc1ccc(S(=O)(=O)Nc2cccc3c2O[C@@H](CN(C)C)[C@@H](C)CN([C@@H](C)CO)C3=O)cc1	/	/	2[16.7 µM]	2	1
O=c1cc(-c2ccccc2F)nc(-c2ccccc2F)o1	-2	34*	/	/	/
O=C(O)[C@H]1[C@H](CO)[C@H]2Cn3c(cccc3=O)[C@H]2N1C(=O)NC1CCCC1	/	/	/	-1	-1
c1cc2ccc3ccc(-n4cnnn4)c4ccc(c1)c2c34	/	119*	-1	1	1
CCCC(=O)Nc1ccc2c(c1)C(=O)N(C)C[C@@H](OC)[C@@H](C)CN(C(=O)c1cccnc1)[C@H](C)CO2	/	/	/	-1	-2
COc1ccccc1-c1ccc([C@H]2[C@@H](C#N)N(C(=O)C3CC3)[C@@H]2CO)cc1	/	/	/	2	87*
Cc1ccccc1-c1ccc2c(c1)O[C@H](CN(C)C(=O)c1ccccn1)[C@@H](C)CN([C@H](C)CO)S2(=O)=O	/	/	10[16.7 µM]	-2	-2
C[C@H](CO)N1C[C@H](C)[C@H](CN(C)C(=O)c2ccccc2)OCCCC[C@H](C)Oc2ccc(NS(=O)(=O)c3ccc(F)cc3)cc2C1=O	/	/	0[16.7 µM]	-3	54
O=C(C[C@H]1C[C@H]2c3cc(NC(=O)C4CCC4)ccc3O[C@H]2[C@@H](CO)O1)NCc1cccc(F)c1	/	/	5[16.7 µM]	5	94*
CC(C)(C)C(=O)NNC(=O)C1CC1(c1ccccc1)c1ccccc1 (stereo unspecified)	1	35*	13	-3	-3
Cc1noc(C)c1S(=O)(=O)Nc1ccc2c(c1)C(=O)N([C@H](C)CO)C[C@H](C)[C@H](CN(C)CC1CCCCC1)O2	/	/	6[16.7 µM]	0	0
CCOC(=O)C1=C(C)NC(C)=C(C(=O)OCC)C1c1ccc(C)o1	-1	74*	/	/	/
Nn1c(SCC(=O)Nc2ccc3c(c2)OCCO3)nnc(CCC(=O)O)c1=O	1	83*	2	5	-2
COc1ccccc1NS(=O)(=O)c1cc(NC(=O)CCC(=O)c2cccs2)ccc1Cl	-1	-7	108*	4	3
C[C@@H]1CN([C@H](C)CO)S(=O)(=O)c2ccc(C#C[C@@H](C)O)cc2O[C@@H]1CN(C)Cc1ccncc1	/	/	50[16.7 µM]	2	83*
CNC(=O)[C@@]1(C)C=C[C@@H](Cc2ccccc2)N1C(=O)OC	0	-4	133*	-3	1
S=C(Nc1cccnc1)NC1CC2CCC1C2 (stereo unspecified)	0	38*	-2	-3	1
CCCN(CCC)C(=O)CC(c1ccccc1)c1ccco1 (stereo unspecified)	-9	/	1	4	-6
Cc1cccc(NS(=O)(=O)c2cccc(C(=O)N3CCCCCC3)c2)c1	-2	-5	72	-4	-3
CSc1cccc(NC(=S)NN(C)C)c1	0	64*	-5	9	3
SMILES	CAL PDZ FP-1	CAL PDZ FP-2	miR-122 sensor	PglD DTNB	Cneo AK release
O=C(O)C(Cc1ccc(Cl)cc1)Sc1nc2ccccc2[nH]1 (stereo unspecified)	0	-4	-2	-8	2
CC(C)NC(=O)N(C)C[C@@H]1OCCCC[C@@H](C)Oc2ccc(NC(=O)c3ccccc3)cc2C(=O)N([C@H](C)CO)C[C@@H]1C	/	/	-5[16.7 µM]	2	111*
O=C(N[C@H]1CC[C@@H](CCNS(=O)(=O)c2ccc(F)cc2)O[C@H]1CO)c1cccnc1	/	/	/	/	78
Clc1ccc2nc3ccccn3c2c1	-1	53*	-1	-2	-9
NS(=O)(=O)c1ccc(NC(=O)COC(=O)CCC2CCCCC2)cc1	-2	0	-3	-4	-1
C[C@H]1CN([C@@H](C)CO)C(=O)Cc2cc(NC(=O)C3CCCCC3)ccc2O[C@@H]1CN(C)C(=O)Nc1ccc(C(F)(F)F)cc1	/	/	-4[16.7 µM]	4	-5
Cc1cc(S(=O)(=O)NCCc2ccccc2)c(C)s1	0	0	226*	4	2
O=c1[nH]c(/C=C/c2ccc([N+](=O)[O-])cc2)c([N+](=O)[O-])c(=O)[nH]1	-1	-2	-7	-5	1
C[C@H](CO)N1C[C@H](C)[C@@H](CN(C)Cc2ccncc2)OCCCC[C@H](C)Oc2ccc(NC(=O)c3ccccc3)cc2C1=O	/	/	-4[16.7 µM]	-10	0
Cn1c(NCc2ccco2)nc2c1c(=O)n(Cc1ccc(Cl)c(Cl)c1)c(=O)n2C	-1	76*	-10	-4	-8
CC1CN(C(=O)c2cc(S(=O)(=O)N3CCCCC3)ccc2Cl)CC(C)O1 (stereo unspecified)	0	39*	-1	-1	0
CCC1(c2ccc(F)cc2)NC(=O)N(CC(=O)Nc2ccc(-c3nc4ccc(C)cc4s3)cc2)C1=O (stereo unspecified)	-1	/	271*	-7	-3
CCC(=O)Nc1ccc2c(c1)C(=O)N(C)C[C@@H](OC)[C@H](C)CN[C@@H](C)CO2	/	/	16[16.7 µM]	-49	102*
CCOC(=O)NCc1ccc2[nH]c(C)cc2c1	0	/	-4	-5	136*
C=CCN(C(=O)c1csnn1)C(C(=O)NCc1ccccc1)c1c(F)cccc1Cl (stereo unspecified)	0	41*	/	0	-1
CO[C@@H]1CC[C@H]2CCOc3c(C#N)cccc3C(=O)N(C)C[C@@H](OC)[C@@H](C)C(=O)N(C)C[C@H]1O2	/	/	/	3	2
COc1ccc(CCC(=O)NNC(=O)c2ccccn2)cc1OC	-3	98*	1	0	0
O=C(Nc1sc2c(c1C(=O)O)CCCCC2)c1ccco1	-1	-3	208*	2	-5
CCOC(=O)c1c(N)c(C#N)c2n1CCCCC2	/	37*	4	3	0
C[C@H](NC(=O)[C@H]1N[C@H]2c3ccc(-c4cncnc4)c(=O)n3C[C@H]2[C@@H]1CO)c1ccccc1	/	/	4[16.7 µM]	4	-2

Screening results: PubChem BioAssay, Broad Institute
